{"source": "paper PMC8554411", "about": "(Pharmacology Research & Perspectives, 2021)", "key": {"human mu opioid receptor [1]": {"molecular_target": "T1, human mu opioid receptor (Homo sapiens, UniProt P35372)", "T1 sequence (P35372 whole entry)": "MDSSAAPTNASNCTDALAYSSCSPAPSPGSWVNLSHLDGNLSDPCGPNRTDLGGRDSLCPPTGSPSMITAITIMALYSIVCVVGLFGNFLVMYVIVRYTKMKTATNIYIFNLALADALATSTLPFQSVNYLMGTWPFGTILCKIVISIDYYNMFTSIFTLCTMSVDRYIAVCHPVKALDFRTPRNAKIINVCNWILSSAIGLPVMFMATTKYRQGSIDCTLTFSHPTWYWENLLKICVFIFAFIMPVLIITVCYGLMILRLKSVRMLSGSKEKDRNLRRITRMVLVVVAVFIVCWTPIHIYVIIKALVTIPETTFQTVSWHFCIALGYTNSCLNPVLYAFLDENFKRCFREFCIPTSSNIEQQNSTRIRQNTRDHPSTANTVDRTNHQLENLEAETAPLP", "assay": "cell-based", "conditions": "HEK293, read-out: DAMGO Emax, inhibition of forskolin stimulated cAMP levels"}, "human mu opioid receptor [2]": {"molecular_target": "T1, human mu opioid receptor", "assay_type": "cell-based"}, "mu opioid receptor [3]": {"molecular_target": "mu opioid receptor (Rattus norvegicus, UniProt P33535)", "sequence (P33535 whole entry)": "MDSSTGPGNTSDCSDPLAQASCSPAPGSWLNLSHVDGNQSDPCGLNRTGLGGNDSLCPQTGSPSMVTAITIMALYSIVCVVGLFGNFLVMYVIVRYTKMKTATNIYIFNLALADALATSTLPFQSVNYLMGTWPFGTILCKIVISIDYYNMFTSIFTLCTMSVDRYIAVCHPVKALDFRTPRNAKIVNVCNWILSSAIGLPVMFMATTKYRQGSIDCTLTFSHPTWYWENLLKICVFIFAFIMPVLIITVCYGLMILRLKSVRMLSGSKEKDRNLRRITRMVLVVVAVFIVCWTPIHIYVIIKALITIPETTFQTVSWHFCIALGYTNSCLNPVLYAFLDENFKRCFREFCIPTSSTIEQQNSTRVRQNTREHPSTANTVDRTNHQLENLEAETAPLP", "assay_type": "in vivo"}, "mu opioid receptor [4]": {"test_system": "mu opioid receptor", "conditions": "mice treated with MCAM; cited from earlier work"}, "[5]": {"molecular_target": "human kappa opioid receptors (Homo sapiens, UniProt P41145)", "sequence (P41145 whole entry)": "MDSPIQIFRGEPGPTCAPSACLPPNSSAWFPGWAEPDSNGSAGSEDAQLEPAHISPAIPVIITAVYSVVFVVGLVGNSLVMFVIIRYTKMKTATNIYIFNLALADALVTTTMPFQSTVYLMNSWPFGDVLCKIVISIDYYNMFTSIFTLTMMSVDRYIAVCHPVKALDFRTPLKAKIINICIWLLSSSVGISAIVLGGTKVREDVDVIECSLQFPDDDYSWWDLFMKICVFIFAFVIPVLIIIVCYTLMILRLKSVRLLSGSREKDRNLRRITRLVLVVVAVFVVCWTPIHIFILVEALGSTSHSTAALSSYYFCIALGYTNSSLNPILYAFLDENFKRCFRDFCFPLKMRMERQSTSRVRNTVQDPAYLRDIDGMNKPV", "assay_type": "cell-based"}, "delta opioid receptor": {"molecular_target": "delta opioid receptor (Rattus norvegicus, UniProt P33533)", "sequence (P33533 whole entry)": "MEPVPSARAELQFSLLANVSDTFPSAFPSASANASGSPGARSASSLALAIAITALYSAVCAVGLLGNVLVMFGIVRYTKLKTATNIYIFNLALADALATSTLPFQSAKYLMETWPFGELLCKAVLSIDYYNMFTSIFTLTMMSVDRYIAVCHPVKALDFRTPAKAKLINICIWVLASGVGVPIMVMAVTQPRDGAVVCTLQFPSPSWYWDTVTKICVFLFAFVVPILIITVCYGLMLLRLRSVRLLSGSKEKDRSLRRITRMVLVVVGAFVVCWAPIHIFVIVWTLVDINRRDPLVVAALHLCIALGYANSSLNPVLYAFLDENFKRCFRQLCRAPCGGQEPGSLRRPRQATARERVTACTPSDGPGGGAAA", "assay_type": "in vivo"}, "[6]": {"molecular_target": "human delta opioid receptors (Homo sapiens, UniProt P41143)", "sequence (P41143 whole entry)": "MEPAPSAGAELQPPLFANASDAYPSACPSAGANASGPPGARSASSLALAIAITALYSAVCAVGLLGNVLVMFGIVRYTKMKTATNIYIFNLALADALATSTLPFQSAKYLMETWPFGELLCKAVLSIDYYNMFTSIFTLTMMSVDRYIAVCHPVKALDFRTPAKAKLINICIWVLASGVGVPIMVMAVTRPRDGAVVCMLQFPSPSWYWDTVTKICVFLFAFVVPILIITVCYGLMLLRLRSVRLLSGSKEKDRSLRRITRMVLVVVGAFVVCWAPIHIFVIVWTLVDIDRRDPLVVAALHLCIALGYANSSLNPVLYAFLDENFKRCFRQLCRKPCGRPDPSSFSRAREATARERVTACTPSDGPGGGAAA", "assay_type": "cell-based", "conditions": "MCAM 20 nM", "how_it_was_run": "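HEK293 cells stably co-expressing the GloSensor 22F cAMP sensor and human delta receptor were kept under hygromycin B/G418 selection and plated at 40 000/well. They were loaded 2 h in the dark at 30°C with 450 μg/ml D-luciferin. Antagonist was added 15 min before agonist or during loading; for washout, medium was replaced twice. Luminescence was read at 30°C, 1 Hz: 5 min baseline, 5 min agonist, then 30 min forskolin (10 μM). Results were expressed as % forskolin stimulation; ≥4 experiments, triplicate.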"}, "kappa opioid receptor": {"molecular_target": "kappa opioid receptor (Rattus norvegicus, UniProt P34975)", "sequence (P34975 whole entry)": "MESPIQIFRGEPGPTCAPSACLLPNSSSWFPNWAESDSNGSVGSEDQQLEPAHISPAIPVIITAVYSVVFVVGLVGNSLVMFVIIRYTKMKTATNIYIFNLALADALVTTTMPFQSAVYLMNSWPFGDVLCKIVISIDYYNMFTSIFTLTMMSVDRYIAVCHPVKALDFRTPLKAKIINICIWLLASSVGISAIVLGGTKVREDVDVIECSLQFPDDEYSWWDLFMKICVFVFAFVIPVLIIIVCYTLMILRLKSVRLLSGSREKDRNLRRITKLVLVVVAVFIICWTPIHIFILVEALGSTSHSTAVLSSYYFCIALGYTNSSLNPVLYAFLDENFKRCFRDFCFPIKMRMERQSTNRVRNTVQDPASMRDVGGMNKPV", "conditions": "in vivo"}, "human mu opioid receptor [7]": {"molecular_target": "T1, human mu opioid receptor", "assay_type": "cell-based", "remark": "listed apart in the source"}}, "note": "Values joined by “and” are separate entries in the source; they are usually repeats but may differ in a detail not shown here. Equal values may be shown once.", "data": [{"smiles": "C[C@@H](NC(=O)[C@@H](N)Cc1ccc(O)cc1)C(=O)NCC(=O)N(C)[C@@H](Cc1ccccc1)C(=O)NCCO", "note": "[DAMGO, [D‐Ala^2,N‐MePhe^4,Gly‐ol^5]‐enkephalin]", "values": [{"measurement": "Emax", "setting": "human mu opioid receptor [1]", "value": 85, "unit": "%"}, {"measurement": "Emax (maximal inhibition of forskolin-stimulated cAMP levels) by DAMGO", "setting": "human mu opioid receptor [2]", "value": "43% ± 2% and 46% ± 3% and 48% ± 5%"}, {"measurement": "response to DAMGO (inhibition of forskolin-stimulated cAMP levels)", "setting": "human mu opioid receptor [2]", "value": "essentially abolished"}, {"measurement": "effect of agonist on PGE2-stimulated thermal allodynia", "setting": "mu opioid receptor [3]; DAMGO 20 μg i.pl., vehicle pretreatment, rat hindpaw", "value": "reduced"}]}, {"smiles": "Cc1ccc(/C=C/C(=O)N[C@@]23CCC(=O)[C@@H]4Oc5c(O)ccc6c5[C@@]42CCN(CC2CC2)[C@@H]3C6)cc1", "note": "[MCAM, 14β‐(4′‐methylcinnamoylamido)‐7,8‐dihydro‐N‐cyclopropylmethyl‐normorphinone]", "values": [{"measurement": "effect of antagonist alone on forskolin-stimulated cAMP levels", "setting": "human mu opioid receptor [2]", "value": "did not alter"}, {"measurement": "effect of washout on antagonism of DAMGO", "setting": "human mu opioid receptor [2]", "value": "did not alter"}, {"measurement": "effect of washout on the reduction of the DAMGO maximal response", "setting": "human mu opioid receptor [2]", "value": "insensitive to washout"}, {"measurement": "rightward shift of the morphine concentration response curve by the antagonist", "setting": "human mu opioid receptor [2]", "value": 10, "unit": "fold"}, {"measurement": "3H-DAMGO binding in brain tissue", "setting": "mu opioid receptor [4]", "value": "reduced"}, {"measurement": "change in the maximal response to U50488", "setting": "[5]", "value": "no change"}, {"measurement": "rightward shift of the curve for U50488 by the antagonist", "setting": "[5]", "value": "~ 10 fold"}, {"measurement": "effect of washout on antagonism at kappa receptors", "setting": "[5]; MCAM 50 nM, 2 h, then wash", "value": "fully reversed"}, {"measurement": "effect of antagonist on the antinociceptive response to DPDPE", "setting": "delta opioid receptor; MCAM 0.5 μg/50 μl i.pl., 15 min pretreatment", "value": "antagonized"}, {"measurement": "effect of antagonist on DPDPE-mediated antinociceptive response", "setting": "delta opioid receptor; tested 24 h after MCAM administration i.pl.", "value": "did not block"}, {"measurement": "effect of antagonist on the antinociceptive response to DAMGO", "setting": "mu opioid receptor [3]; MCAM 0.25 μg/50 μl i.pl., 15 min pretreatment", "value": "antagonized"}, {"measurement": "change in the maximal response to DPDPE", "setting": "[6]; 15 min or 2 h pretreatment", "value": "no change"}, {"measurement": "rightward shift of the curve for DPDPE by the antagonist", "setting": "[6]; 15 min or 2 h pretreatment", "value": "~ 10 fold"}, {"measurement": "effect of washout on antagonism at delta receptors", "setting": "[6]; 2 h, then wash", "value": "fully reversed"}, {"measurement": "effect of antagonist on U50488-mediated antinociceptive response", "setting": "kappa opioid receptor", "value": "did not block"}, {"measurement": "effect of antagonist on the antinociceptive response to U50488", "setting": "kappa opioid receptor", "value": "antagonized"}]}, {"smiles": "COC(=O)/C=C/C(=O)N[C@@H]1CC[C@@]2(O)[C@H]3Cc4ccc(O)c5c4[C@@]2(CCN3CC2CC2)[C@H]1O5", "note": "[β‐FNA, β‐funaltrexamine]", "values": [{"measurement": "effect of antagonist alone on forskolin-stimulated cAMP levels", "setting": "human mu opioid receptor [2]", "value": "had no effect"}, {"measurement": "effect of washout on antagonism of DAMGO", "setting": "human mu opioid receptor [2]", "value": "not sensitive to washout"}, {"measurement": "rightward shift of the DAMGO curve by the antagonist", "setting": "human mu opioid receptor [7]", "value": "about 100 fold"}]}]}
